In ChEMBL document CHEMBL3112444, “Synthesis and anticancer activity of focused compound libraries from the natural product lead, oroidin” (2014):

test system: HT-29; assay: Cytotoxicity against human HT-29 cells assessed as growth inhibition after 72 hrs by MTT assay; assay type: functional; details: HT-29, 72 h
How it was run: (§1)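 Cells in logarithmic growth kept in DMEM with 10% FBS, 10 mM sodium bicarbonate, penicillin 100 IU/mL, glutamine 4 mM, at 37 °C under 5% CO2. Plated in duplicate at 2500–4000 cells/well. Compound (30 mM DMSO stock) added 24 h after plating. MTT read at 540 nm after 72 h exposure.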

Point of comparison: `O=C(NCCc1ccc(O)cc1)c1cc(Br)c(Br)[nH]1`, GI50 28 µM. Against it:
- O=C(NCc1ccccc1)c1cc(Br)c(Br)[nH]1 — 6.1-fold lower, 4.6 µM

test system: not listed separately; assay: Cytotoxicity against human BE(2)-C cells assessed as growth inhibition after 72 hrs by MTT assay; assay type: functional; details: not given; how it was run: as §1

Point of comparison: `O=C(NCc1ccccc1)c1cc(Br)c(Br)[nH]1`, GI50 4.8 µM. Against it:
- O=C(NCCc1ccc(O)cc1)c1cc(Br)c(Br)[nH]1 — 3.3-fold higher, 16 µM

test system: not listed separately; assay: Cytotoxicity against human H460 cells assessed as growth inhibition at 25 uM after 72 hrs by MTT assay relative to control; assay type: functional; details: NCI-H460, 72 h, read-out: GI; how it was run: as §1

Point of comparison: `O=C(NCCCc1ccccc1)c1ccc[nH]1`, inhibition of growth at 25 µM 13%. Against it:
- O=C(NCCc1ccccc1)c1cc(Br)c(Br)[nH]1 — higher, 19%
- O=C(NCCCc1ccccc1)c1cc(Br)c(Br)[nH]1 — higher, 25%
- O=C(NCCc1ccc(O)cc1)c1cc(Br)c(Br)[nH]1 — lower, 11%
- O=C(NCc1ccccc1)c1cc(Br)c(Br)[nH]1 — higher, 43%
- O=C(NCCc1ccccc1)c1ccc[nH]1 — lower, 5%

test system: MCF7; assay: Cytotoxicity against human MCF7 cells assessed as growth inhibition after 72 hrs by MTT assay; assay type: functional; details: MCF7, 72 h; how it was run: as §1

Point of comparison: `O=C(NCCc1ccc(O)cc1)c1cc(Br)c(Br)[nH]1`, GI50 12 µM. Against it:
- O=C(NCc1ccccc1)c1cc(Br)c(Br)[nH]1 — within 1.5-fold, 11 µM

test system: A-431; assay: Cytotoxicity against human A431 cells assessed as growth inhibition after 72 hrs by MTT assay; assay type: functional; details: A-431, 72 h; how it was run: as §1

Point of comparison: `O=C(NCCc1ccc(O)cc1)c1cc(Br)c(Br)[nH]1`, GI50 20 µM. Against it:
- O=C(NCc1ccccc1)c1cc(Br)c(Br)[nH]1 — within 1.5-fold, 22 µM

test system: not listed separately; assay: Cytotoxicity against human MIA cells assessed as growth inhibition after 72 hrs by MTT assay; assay type: functional; details: not given; how it was run: as §1

Point of comparison: `O=C(NCCc1ccc(O)cc1)c1cc(Br)c(Br)[nH]1`, GI50 43 µM. Against it:
- O=C(NCc1ccccc1)c1cc(Br)c(Br)[nH]1 — higher, > 50 µM

test system: not listed separately; assay: Cytotoxicity against human SJ-G2 cells assessed as growth inhibition after 72 hrs by MTT assay; assay type: functional; details: SJ-G2, 72 h; how it was run: as §1

Point of comparison: `O=C(NCCc1ccc(O)cc1)c1cc(Br)c(Br)[nH]1`, GI50 30 µM. Against it:
- O=C(NCc1ccccc1)c1cc(Br)c(Br)[nH]1 — 2.7-fold lower, 11 µM

test system: not listed separately; assay: Cytotoxicity against human BE(2)-C cells assessed as growth inhibition at 25 uM after 72 hrs by MTT assay relative to control; assay type: functional; details: read-out: GI; how it was run: as §1

Point of comparison: `O=C(NCCc1ccc(O)cc1)c1cc(Br)c(Br)[nH]1`, inhibition of growth at 25 µM 101%. Against it:
- O=C(NCCCc1ccccc1)c1ccc[nH]1 — lower, < 0%
- O=C(NCCc1ccccc1)c1cc(Br)c(Br)[nH]1 — lower, 62%
- O=C(NCCCc1ccccc1)c1cc(Br)c(Br)[nH]1 — lower, < 0%
- O=C(NCc1ccccc1)c1cc(Br)c(Br)[nH]1 — not separable, > 100%
- O=C(NCCc1ccccc1)c1ccc[nH]1 — lower, < 0%

test system: A2780; assay: Cytotoxicity against human A2780 cells assessed as growth inhibition at 25 uM after 72 hrs by MTT assay relative to control; assay type: functional; details: A2780, 72 h, read-out: GI; how it was run: as §1

Point of comparison: `O=C(NCCc1ccccc1)c1ccc[nH]1`, inhibition of growth at 25 µM 6%. Against it:
- O=C(NCCCc1ccccc1)c1ccc[nH]1 — higher, 10%
- O=C(NCCc1ccccc1)c1cc(Br)c(Br)[nH]1 — higher, 58%
- O=C(NCCCc1ccccc1)c1cc(Br)c(Br)[nH]1 — higher, 48%
- O=C(NCCc1ccc(O)cc1)c1cc(Br)c(Br)[nH]1 — higher, 90%
- O=C(NCc1ccccc1)c1cc(Br)c(Br)[nH]1 — higher, 84%

test system: A-431; assay: Cytotoxicity against human A431 cells assessed as growth inhibition at 25 uM after 72 hrs by MTT assay relative to control; assay type: functional; details: A-431, 72 h, read-out: GI; how it was run: as §1

Point of comparison: `O=C(NCc1ccccc1)c1cc(Br)c(Br)[nH]1`, inhibition of growth at 25 µM 56%. Against it:
- O=C(NCCCc1ccccc1)c1ccc[nH]1 — lower, 1%
- O=C(NCCc1ccccc1)c1cc(Br)c(Br)[nH]1 — lower, 7%
- O=C(NCCCc1ccccc1)c1cc(Br)c(Br)[nH]1 — lower, 5%
- O=C(NCCc1ccc(O)cc1)c1cc(Br)c(Br)[nH]1 — higher, 68%
- O=C(NCCc1ccccc1)c1ccc[nH]1 — lower, 5%

test system: DU-145; assay: Cytotoxicity against human DU145 cells assessed as growth inhibition after 72 hrs by MTT assay; assay type: functional; details: DU-145, 72 h; how it was run: as §1

Point of comparison: `O=C(NCc1ccccc1)c1cc(Br)c(Br)[nH]1`, GI50 33 µM. Against it:
- O=C(NCCc1ccc(O)cc1)c1cc(Br)c(Br)[nH]1 — higher, > 50 µM

test system: not listed separately; assay: Cytotoxicity against human U87 cells assessed as growth inhibition at 25 uM after 72 hrs by MTT assay relative to control; assay type: functional, U-87MG ATCC; details: U-87 MG, read-out: GI; how it was run: as §1

Point of comparison: `O=C(NCCc1ccccc1)c1ccc[nH]1`, inhibition of growth at 25 µM 9%. Against it:
- O=C(NCCCc1ccccc1)c1ccc[nH]1 — higher, 11%
- O=C(NCCc1ccccc1)c1cc(Br)c(Br)[nH]1 — lower, < 0%
- O=C(NCCCc1ccccc1)c1cc(Br)c(Br)[nH]1 — lower, < 0%
- O=C(NCCc1ccc(O)cc1)c1cc(Br)c(Br)[nH]1 — lower, < 0%
- O=C(NCc1ccccc1)c1cc(Br)c(Br)[nH]1 — higher, 31%

test system: DU-145; assay: Cytotoxicity against human DU145 cells assessed as growth inhibition at 25 uM after 72 hrs by MTT assay relative to control; assay type: functional; details: DU-145, 72 h, read-out: GI; how it was run: as §1

Point of comparison: `O=C(NCc1ccccc1)c1cc(Br)c(Br)[nH]1`, inhibition of growth at 25 µM 52%. Against it:
- O=C(NCCCc1ccccc1)c1ccc[nH]1 — lower, < 0%
- O=C(NCCc1ccccc1)c1cc(Br)c(Br)[nH]1 — lower, < 0%
- O=C(NCCCc1ccccc1)c1cc(Br)c(Br)[nH]1 — lower, < 0%
- O=C(NCCc1ccc(O)cc1)c1cc(Br)c(Br)[nH]1 — lower, 3%
- O=C(NCCc1ccccc1)c1ccc[nH]1 — lower, 5%

test system: MCF7; assay: Cytotoxicity against human MCF7 cells assessed as growth inhibition at 25 uM after 72 hrs by MTT assay relative to control; assay type: functional; details: MCF7, 72 h, read-out: GI; how it was run: as §1

Point of comparison: `O=C(NCCCc1ccccc1)c1ccc[nH]1`, inhibition of growth at 25 µM 21%. Against it:
- O=C(NCCc1ccccc1)c1cc(Br)c(Br)[nH]1 — higher, 70%
- O=C(NCCCc1ccccc1)c1cc(Br)c(Br)[nH]1 — higher, 63%
- O=C(NCCc1ccc(O)cc1)c1cc(Br)c(Br)[nH]1 — higher, 81%
- O=C(NCc1ccccc1)c1cc(Br)c(Br)[nH]1 — higher, > 100%
- O=C(NCCc1ccccc1)c1ccc[nH]1 — lower, 7%

test system: not listed separately; assay: Cytotoxicity against mouse SMA cells assessed as growth inhibition at 25 uM after 72 hrs by MTT assay relative to control; assay type: functional; details: read-out: GI; how it was run: as §1

Point of comparison: `O=C(NCc1ccccc1)c1cc(Br)c(Br)[nH]1`, inhibition of growth at 25 µM 61%. Against it:
- O=C(NCCCc1ccccc1)c1ccc[nH]1 — lower, 8%
- O=C(NCCc1ccccc1)c1cc(Br)c(Br)[nH]1 — lower, 53%
- O=C(NCCCc1ccccc1)c1cc(Br)c(Br)[nH]1 — lower, 45%
- O=C(NCCc1ccc(O)cc1)c1cc(Br)c(Br)[nH]1 — lower, 46%
- O=C(NCCc1ccccc1)c1ccc[nH]1 — lower, 7%

test system: not listed separately; assay: Cytotoxicity against human MIA cells assessed as growth inhibition at 25 uM after 72 hrs by MTT assay relative to control; assay type: functional; details: read-out: GI; how it was run: as §1

Point of comparison: `O=C(NCCc1ccccc1)c1cc(Br)c(Br)[nH]1`, inhibition of growth at 25 µM 19%. Against it:
- O=C(NCCCc1ccccc1)c1ccc[nH]1 — lower, 10%
- O=C(NCCCc1ccccc1)c1cc(Br)c(Br)[nH]1 — higher, 21%
- O=C(NCCc1ccc(O)cc1)c1cc(Br)c(Br)[nH]1 — higher, 20%
- O=C(NCc1ccccc1)c1cc(Br)c(Br)[nH]1 — higher, 33%
- O=C(NCCc1ccccc1)c1ccc[nH]1 — lower, < 0%

test system: HT-29; assay: Cytotoxicity against human HT-29 cells assessed as growth inhibition at 25 uM after 72 hrs by MTT assay relative to control; assay type: functional; details: HT-29, 72 h, read-out: GI; how it was run: as §1

Point of comparison: `O=C(NCCc1ccccc1)c1ccc[nH]1`, inhibition of growth at 25 µM 9%. Against it:
- O=C(NCCCc1ccccc1)c1ccc[nH]1 — higher, 16%
- O=C(NCCc1ccccc1)c1cc(Br)c(Br)[nH]1 — higher, 46%
- O=C(NCCCc1ccccc1)c1cc(Br)c(Br)[nH]1 — higher, 41%
- O=C(NCCc1ccc(O)cc1)c1cc(Br)c(Br)[nH]1 — higher, 48%
- O=C(NCc1ccccc1)c1cc(Br)c(Br)[nH]1 — higher, > 100%

test system: not listed separately; assay: Cytotoxicity against mouse SMA cells assessed as growth inhibition after 72 hrs by MTT assay; assay type: functional; details: not given; how it was run: as §1

Point of comparison: `O=C(NCc1ccccc1)c1cc(Br)c(Br)[nH]1`, GI50 25 µM. Against it:
- O=C(NCCc1ccc(O)cc1)c1cc(Br)c(Br)[nH]1 — within 1.5-fold, 23 µM

test system: SW480; assay: Cytotoxicity against human SW480 cells assessed as growth inhibition after 72 hrs by MTT assay; assay type: functional; details: SW480, 72 h; how it was run: as §1

`O=C(NCCc1ccc(O)cc1)c1cc(Br)c(Br)[nH]1` and `O=C(NCc1ccccc1)c1cc(Br)c(Br)[nH]1` cannot be ordered by GI50: over 50 µM for the first, over 50 µM for the second.

test system: SW480; assay: Cytotoxicity against human SW480 cells assessed as growth inhibition at 25 uM after 72 hrs by MTT assay relative to control; assay type: functional; details: SW480, 72 h, read-out: GI; how it was run: as §1

Point of comparison: `O=C(NCc1ccccc1)c1cc(Br)c(Br)[nH]1`, inhibition of growth at 25 µM 33%. Against it:
- O=C(NCCCc1ccccc1)c1ccc[nH]1 — lower, 7%
- O=C(NCCc1ccccc1)c1cc(Br)c(Br)[nH]1 — lower, 1%
- O=C(NCCCc1ccccc1)c1cc(Br)c(Br)[nH]1 — lower, < 0%
- O=C(NCCc1ccc(O)cc1)c1cc(Br)c(Br)[nH]1 — lower, < 0%
- O=C(NCCc1ccccc1)c1ccc[nH]1 — lower, 9%

test system: A2780; assay: Cytotoxicity against human A2780 cells assessed as growth inhibition after 72 hrs by MTT assay; assay type: functional; details: A2780, 72 h; how it was run: as §1

Point of comparison: `O=C(NCc1ccccc1)c1cc(Br)c(Br)[nH]1`, GI50 14 µM. Against it:
- O=C(NCCc1ccc(O)cc1)c1cc(Br)c(Br)[nH]1 — within 1.5-fold, 11 µM

test system: not listed separately; assay: Cytotoxicity against human U87 cells assessed as growth inhibition after 72 hrs by MTT assay; assay type: functional, U-87MG ATCC; details: U-87 MG; how it was run: as §1

`O=C(NCCc1ccc(O)cc1)c1cc(Br)c(Br)[nH]1` and `O=C(NCc1ccccc1)c1cc(Br)c(Br)[nH]1` cannot be ordered by GI50: over 50 µM for the first, over 50 µM for the second.

test system: not listed separately; assay: Cytotoxicity against human SJ-G2 cells assessed as growth inhibition at 25 uM after 72 hrs by MTT assay relative to control; assay type: functional; details: SJ-G2, 72 h, read-out: GI; how it was run: as §1

Point of comparison: `O=C(NCCCc1ccccc1)c1ccc[nH]1`, inhibition of growth at 25 µM 0%. Against it:
- O=C(NCCc1ccccc1)c1cc(Br)c(Br)[nH]1 — higher, 22%
- O=C(NCCCc1ccccc1)c1cc(Br)c(Br)[nH]1 — higher, 8%
- O=C(NCCc1ccc(O)cc1)c1cc(Br)c(Br)[nH]1 — higher, 44%
- O=C(NCc1ccccc1)c1cc(Br)c(Br)[nH]1 — higher, 95%
- O=C(NCCc1ccccc1)c1ccc[nH]1 — higher, 2%

test system: not listed separately; assay: Cytotoxicity against human H460 cells assessed as growth inhibition after 72 hrs by MTT assay; assay type: functional; details: NCI-H460, 72 h; how it was run: as §1

Point of comparison: `O=C(NCCc1ccc(O)cc1)c1cc(Br)c(Br)[nH]1`, GI50 39 µM. Against it:
- O=C(NCc1ccccc1)c1cc(Br)c(Br)[nH]1 — within 1.5-fold, 35 µM
